Reference: ChEMBL document CHEMBL1921775, “Phenolic glycosides from sugar maple (Acer saccharum) bark” (J Nat Prod, 2011)
Converted amounts (≈) assume the structure as drawn.

Tests used:
[1] = system: HCT-116; assay: Cytotoxicity against human HCT116 cells after 72 hrs by MTS assay; assay type: functional, cell-based; settings: HCT-116, 72 h
Summary of the method: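 HCT-116 carcinoma cells in McCoy's 5A with 10% FBS, 1% nonessential amino acids, 2% HEPES and antibiotics, passages 26–35, 37 °C, 5% CO2. Samples were DMSO-solubilized by sonication and diluted in medium, final DMSO ≤0.5%. Cells were exposed for 72 h to six-point 4-fold dilutions. MTS plus phenazine methosulfate ran 3 h, with absorbance at 490 nm versus control wells. IC50 given as mean ± SD, three experiments.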

[2] = system: Caco-2; assay: Cytotoxicity against human Caco2 cells after 72 hrs by MTS assay; assay type: functional, cell-based; settings: Caco-2, 72 h
Summary of the method: (§1)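 Colon cells (Caco-2 adenocarcinoma, nontumorigenic CCD-18Co) in EMEM with 10% FBS, 1% nonessential amino acids, 1% L-glutamine and antibiotics, passages 26–35, 37 °C, 5% CO2. Samples were dissolved in DMSO by sonication and diluted in medium, with final DMSO ≤0.5%. Six-point 4-fold dilution series ran for 72 h. MTS/PMS was read at OD490 after 3 h. IC50 reported as mean ± SD of three experiments.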

[3] = Cytotoxicity against human CCD-18Co cells after 72 hrs by MTS assay; assay type: cell-based; summary of the method: as §1

In the case of `COc1cc([C@H]2OC[C@H]3[C@@H]2CO[C@@H]3c2cc(OC)c(O[C@@H]3O[C@H](CO)[C@@H](O)[C@H](O)[C@H]3O)c(OC)c2)cc(OC)c1O`, the IC50 [1] is reported as under 5 µg/mL, the IC50 [2] is reported as under 5 µg/mL and the IC50 [3] is reported as under 5 µg/mL.

Work on `COc1cc(CO)cc(OC)c1O[C@@H]1O[C@H](CO)[C@@H](O)[C@H](O)[C@H]1O` yielded an IC50 [1] of under 5 µg/mL, an IC50 [2] of under 5 µg/mL and an IC50 [3] of under 5 µg/mL.

Work on `COc1cc([C@@H]2Oc3c(OC)cc(CCCO)cc3[C@H]2CO)ccc1O[C@@H]1O[C@@H](C)[C@H](O)[C@@H](O)[C@H]1O` yielded an IC50 [1] of under 5 µg/mL, an IC50 [2] of under 5 µg/mL and an IC50 [3] of under 5 µg/mL.

In the case of `COc1cc(CO)ccc1O[C@@H]1O[C@H](CO[C@@H]2OC[C@](O)(CO)[C@H]2O)[C@@H](O)[C@H](O)[C@H]1O`, the IC50 [1] is reported as under 5 µg/mL, the IC50 [2] is reported as under 5 µg/mL and the IC50 [3] is reported as under 5 µg/mL.

With `COc1cc(O[C@@H]2O[C@H](CO[C@@H]3OC[C@](O)(CO)[C@H]3O)[C@@H](O)[C@H](O)[C@H]2O)cc(OC)c1OC` the IC50 [1] was under 5 µg/mL, the IC50 [2] was under 5 µg/mL and the IC50 [3] was under 5 µg/mL.

Work on `COc1cc(O[C@@H]2O[C@H](CO)[C@@H](O)[C@H](O)[C@H]2O)cc(OC)c1OC` yielded an IC50 [1] of under 5 µg/mL, an IC50 [2] of under 5 µg/mL and an IC50 [3] of under 5 µg/mL.

With `COc1cc([C@@H]2c3cc4c(cc3[C@@H](O[C@@H]3O[C@@H]5CO[C@@H](C)O[C@H]5[C@H](O)[C@H]3O)[C@H]3COC(=O)[C@H]23)OCO4)cc(OC)c1O` [ETOPOSIDE] the IC50 [1] was 9.9 µg/mL (≈ 16.8 µM), the IC50 [2] was 9.4 µg/mL (≈ 16 µM) and the IC50 [3] was 43.6 µg/mL (≈ 74.1 µM).

In the case of `COc1cc(C(=O)OC[C@H]2O[C@@H](Oc3ccc([C@@H]4Oc5c(OC)cc(CCCO)cc5[C@H]4CO)cc3OC)[C@H](O)[C@@H](O)[C@@H]2O)ccc1O` [SACCHARUMOSIDE A], the IC50 [1] is reported as under 5 µg/mL, the IC50 [2] is reported as under 5 µg/mL and the IC50 [3] is reported as under 5 µg/mL.

In the case of `COc1cc(C(=O)OC[C@H]2O[C@@H](Oc3ccc(CO)cc3OC)[C@H](O)[C@@H](O)[C@@H]2O)ccc1O` [SACCHARUMOSIDE B], the IC50 [1] is reported as under 5 µg/mL, the IC50 [2] is reported as under 5 µg/mL and the IC50 [3] is reported as under 5 µg/mL.

In the case of `COC(=O)c1cc(O[C@@H]2O[C@H](CO[C@@H]3OC[C@](O)(CO)[C@H]3O)[C@@H](O)[C@H](O)[C@H]2O)ccc1O` [SACCHARUMOSIDE C], the IC50 [1] is reported as under 5 µg/mL, the IC50 [2] is reported as under 5 µg/mL and the IC50 [3] is reported as under 5 µg/mL.

For `COC(=O)c1cc(O[C@@H]2O[C@H](CO)[C@@H](O)[C@H](O)[C@H]2O[C@@H]2OC[C@](O)(CO)[C@H]2O)ccc1O` [SACCHARUMOSIDE D], the IC50 [1] was under 5 µg/mL, the IC50 [2] was under 5 µg/mL and the IC50 [3] was under 5 µg/mL.

`COc1cc2ccc(=O)oc2cc1O[C@@H]1O[C@H](CO)[C@@H](O)[C@H](O)[C@H]1O` [SCOPOLIN] showed an IC50 [1] of under 5 µg/mL, an IC50 [2] of under 5 µg/mL and an IC50 [3] of under 5 µg/mL.

Compound `COc1cc(CO)ccc1O[C@@H]1O[C@H](CO)[C@@H](O)[C@H](O)[C@H]1O` [VANILLOLOSIDE] has an IC50 [1] of under 5 µg/mL, an IC50 [2] of under 5 µg/mL and an IC50 [3] of under 5 µg/mL.
